# ChEMBL document CHEMBL4513216, “Probing the Open Global Health Chemical Diversity Library for Multistage-Active Starting Points for Next-Generation Antimalarials” (ACS Infect Dis, 2020)
# Assay: Toxicity liver stage against HepG2, at 10uM
# Type: cell-based
# Parameters: test concentration 10 uM, cell line HepG2-A16-CD81EGFP
# Conditions: human, HepG2-A16-CD81EGFP cells; read-out: INHIBITION
# Summary of the method: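 Uninfected HepG2-A16-CD81EGFP cells, 3 × 10^3 per well, 1536-well, plated on prespotted compound at 10 μM final, parasite-free screening media added to match infected plates; puromycin 10 μM positive, DMSO 0.5% negative; run in parallel with 48 h PbLuc assay at 37 °C, 5% CO2; viability by CellTiter-Glo luminescence, normalized to controls.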
row,Structure (SMILES),cytotoxicity at 10 µM
1,O=C1NCC2(CCCN(C(=O)Nc3ccc4occc4c3)CC2)O1 (stereo not given),2.09%
2,CCN(CC)CC(=O)NCc1cccnc1-n1cnc2ccccc21,1.77%
3,CSCC(=O)NC1CC(=O)N(CCc2ccccc2)C1 (stereo not given),-2.1%
4,CCc1nc(C)c([C@H]2CN(C)C[C@@H]2C(=O)Nc2cccc3cn[nH]c23)[nH]1,-3.44%
5,COc1ccc(OCc2cc(C(=O)N3CCSCC3)n[nH]2)c(Cl)c1,-7.51%
6,Cc1cc(C)c(C#N)c(N2CCC3(CCCN(CCO)C3=O)C2)n1 (stereo not given),0.854%
7,CCNc1nc(C)c(C(=O)N(C)Cc2nc(-c3ccncc3)no2)s1,1.41%
8,Cc1ccnc(NCCNC(=O)C2CC3(CCNCC3)CN2C)c1 (stereo not given),2.69%
9,C[C@@H]1CN(CCOc2ccc(Cl)cc2)CC[C@@]1(O)C1CCOCC1,19.4%
10,COC(=O)NCC(=O)N1CCC(Oc2cccc(C)c2)CC1,-0.555%
11,CC(Oc1ccc(F)cc1F)C(=O)N1CCC2(CC1)CC(=O)N(C)C2 (stereo not given),1.63%
12,Cc1cc2nc(C(C)C)cc(N3CCC(Oc4ncccn4)CC3)n2n1,13.9%
13,CCC(CO)N(Cc1cccnc1)Cc1ccc(-c2ccn[nH]2)s1 (stereo not given),-1.55%
14,O=C(NC1CCCNC1)c1cc(COc2cccc(C(F)(F)F)c2)[nH]n1 (stereo not given),-1.31%
15,Cc1[nH]c2c(C)ccc(C)c2c1CC(=O)NCCNc1cccnc1,0.393%
16,COCCN(Cc1cccs1)c1nc(CCN)nc2ccccc12,4.49%
17,COc1cccn(CC(=O)N2CCCC3(CCCCC3)C2)c1=O,-1.29%
18,CN(C)CC(C)(C)Cn1cnc(-c2ccccc2)c1-c1ccncc1,4.19%
19,CN1CCN(Cc2nnc(C3CCN(CC4CC4)CC3)n2C)CC1,-13.6%
20,Cc1ccn(CCC(=O)N2CCOC(c3nc(-c4cccs4)no3)C2)n1 (stereo not given),7.03%
21,CCOCC(O)CN1CCN(C(=O)c2cc(Cl)ccc2F)CC1 (stereo not given),-6.54%
22,COc1cccc(CC(=O)N2CCC(NCc3c[nH]nc3C)CC2)c1,-8.98%
23,COc1c(C2CCCN2C(=O)c2ccc3c(c2)OCO3)c(C)nn1C (stereo not given),-13.4%
24,Cc1csc(C2CCCN(C(=O)Cn3ccccc3=O)C2)n1 (stereo not given),-5.68%
25,Cc1cnn(CC2CCCN2C(=O)c2cccc(-n3ccc(C)n3)c2)c1 (stereo not given),-19.2%
26,CC(C)(C)c1nc(CN2CCC(c3ccnn3CCO)CC2)no1,-5.22%
27,Cc1cccnc1CNC(=O)N(CCCO)C1CCc2ccccc21 (stereo not given),-11.4%
28,CC(C)Oc1ncccc1CNC(=O)Nc1ccccn1,-9.41%

row,Structure (SMILES),cytotoxicity at 10 µM
1,c1ccc(-n2cc(CN3CCCC3Cn3cccn3)nn2)cc1 (stereo not given),0.207%
2,Cc1ccc(OCC(=O)NC2CCN(S(C)(=O)=O)CC2)cc1,-0.0552%
3,Cc1ccc(CNC(=O)NC(C)Cn2cccn2)cn1 (stereo not given),-11.2%
4,COC1CCN(Cc2csc(C(C)C)n2)CC1,3.32%
5,Cc1cc(NC(=O)C(C)N2CCN(c3nc(C)cs3)CC2)on1 (stereo not given),-0.71%
6,CN(Cc1cc(-c2ccccc2)no1)CC1CCCN1c1cccnn1 (stereo not given),-9.09%
7,CN(Cc1cccnc1)CC1CCCN1c1cccnn1 (stereo not given),0.192%
8,FC(F)(F)c1nc(C2CCCNC2)no1 (stereo not given),5.25%
9,NCCc1cn(Cc2ccccn2)c2ccccc12,3.71%
10,O=C1CCC2(CCC(NC3CCOC3)CC2)N1Cc1ccccc1 (stereo not given),-5.54%
11,Cn1cc(C(=O)N[C@@H]2CN(Cc3ccc(F)cc3)[C@@H]3CCCO[C@@H]32)cn1,-1.31%
12,CN1CC(=O)N(c2cccc(F)c2)CC12CCN(Cc1ccncc1)C2 (stereo not given),5.69%
13,CN1CC[C@@H]2[C@@H](CO[C@H]2CNC(=O)c2nccn2C)C1,-113%
14,CCc1ccc(CN2CCC3(CC2)C(=O)N(C)CCN3CC2CC2)cc1,5.68%
15,Cc1ccc(CN2Cc3c(C(=O)N4CCOCC4)nn(C)c3C2)s1,6.15%
16,Cn1cc(CN2CCCC23CCN(C(=O)c2ccccn2)CC3)cn1,-1.94%
17,O=C(NCc1ccccn1)[C@]12COC[C@H]1CN(Cc1cccnc1)C2,5.64%
18,O=C(NC1CCCC1)c1ccc(C2CCCNC2)nc1 (stereo not given),-13.7%
19,O=C(c1cccs1)N1C[C@@H]2OCCN(CC3CCCO3)[C@@H]2C1 (stereo not given in full),-2.24%
20,O=C(C[C@@H]1COC[C@H]2CN(Cc3ccc(F)cc3)C[C@@H]12)N1CCOCC1,7.75%
21,COCCN1CCc2cc(C(=O)O)c(NCC3CC3)nc2CC1,4.21%
22,Fc1cccnc1OC[C@@]12CCO[C@@H]1CCN(CC1CCOCC1)C2,-14.6%
23,c1cncc(C2COC3(CCN(CC4CC4)CC3)C2)c1 (stereo not given),-14.9%
24,CNC(=O)[C@@]12CCCN(c3ncccn3)[C@@H]1CN(C)C2,12.8%
25,c1ccc(CO[C@H]2CO[C@@]3(CCCN(Cc4cccnc4)C3)C2)nc1,-6.37%
26,O=S(=O)(Cc1ccccc1)N1CCCn2cnc(CN3CCCC3)c2C1,3.3%
27,CCOC(=O)c1cnn(C2CCN(C(=O)CC(C)(C)C)CC2)c1N,6.26%
